Here are results for 2 compounds from ChEMBL document CHEMBL3758131, “Towards new 5-HT7 antagonists among arylsulfonamide derivatives of (aryloxy)ethyl-alkyl amines: Multiobjective based design, synthesis, and antidepressant and anxiolytic properties” (Eur J Med Chem, 2016).

The source made the active and inactive calls. The rule behind the calls is not given here.

Data set [1] concerns Mus musculus. Kind of data set: Antidepressant activity in C57BL/6J mouse assessed as average force at 10 mg/kg, ip measured over 6 mins by tail suspension test (reference value: 0.281 +/- 0.018 to 0.359 +/- 0.027 N). The format is functional.
The subject of data set [2] is Mus musculus. Kind of data set: Antidepressant activity in C57BL/6J mouse assessed as number of events at […] mg/kg, ip measured over 6 mins by tail suspension test (reference value: 1325.1 +/- 77.8 to 1773.4 +/- 109.9). The format is functional.
The subject of data set [3] is Mus musculus. Kind of data set: Antidepressant activity in C57BL/6J mouse assessed as number of events at […], ip measured over 6 mins by tail suspension test (reference value: 1325.1 +/- 77.8 to 1773.4 +/- 109.9). Type of data set: functional.
Data set [4] deals with Mus musculus. Kind of data set: Antidepressant activity in C57BL/6J mouse assessed as number of events at 5 mg/kg, ip measured over 6 mins by tail suspension test (reference value: 1325.1 +/- 77.8 to 1773.4 +/- 109.9). Type of data set: functional.
Data set [5] concerns Mus musculus. Kind of data set: Antidepressant activity in C57BL/6J mouse assessed as number of events at 10 mg/kg, ip measured over 6 mins by tail suspension test (reference value: 1325.1 +/- 77.8 to 1773.4 +/- 109.9). Type of data set: functional.
In data set [6] the test system is Mus musculus. Kind of data set: Antidepressant activity in C57BL/6J mouse assessed as immobility time at […] mg/kg, ip measured over 6 mins by tail suspension test (reference value: 160.7 +/- 12 to 170.6 +/- 9 sec). The format is functional.
Data set [7] has as its system Mus musculus. Nature of the data set: Antidepressant activity in C57BL/6J mouse assessed as immobility time at […], ip measured over 6 mins by tail suspension test (reference value: 160.7 +/- 12 to 170.6 +/- 9 sec). Type of data set: functional.
Data set [8] concerns Mus musculus. Kind of data set: Antidepressant activity in C57BL/6J mouse assessed as immobility time at 5 mg/kg, ip measured over 6 mins by tail suspension test (reference value: 160.7 +/- 12 to 170.6 +/- 9 sec). Type of data set: functional.
Data set [9] has as its system Mus musculus. Nature of the data set: Antidepressant activity in C57BL/6J mouse assessed as immobility time at 10 mg/kg, ip measured over 6 mins by tail suspension test (reference value: 160.7 +/- 12 to 170.6 +/- 9 sec). The format is functional.
Data set [10] has as its system Mus musculus. Nature of the data set: Antidepressant activity in albino Swiss mouse assessed as decrease in immobility time at 10 mg/kg, ip by forced swim test. The format is functional.
Data set [11] concerns Mus musculus. Nature of the data set: Toxicity in ip dosed albino Swiss mouse assessed as effect on spontaneous locomotory activity at MED measured over 2 to 6 mins. The format is organism-based. The conditions noted are these: in vivo. A digest of the protocol:
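Male Albino Swiss mice (22–28 g) received drug i.p. 60 min before testing, in 1% aqueous Tween 80 or distilled water. Each mouse was habituated alone in a plastic cage for 30 min, then ambulation was counted from 2 to 6 min. Groups of 6–10 animals, each used once.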

For data set [12], the system named is Mus musculus. Kind of data set: Antidepressant activity in ip dosed C57BL/6J mouse assessed as reduction in immobility time of mouse by tail suspension test. Type of data set: functional. The conditions noted are these: read-out: MED.
The subject of data set [13] is Rattus norvegicus. Nature of the data set: Antidepressant activity in ip dosed Wistar rat assessed as reduction in immobility time of rat by forced swim test. Type of data set: functional. A digest of the protocol: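 Male Wistar rats (220-250 g), ip injection 30 min before test. Day 1: 15-min pre-swim in a cylinder with 15 cm of water at 25 °C, then drying under a lamp. Next day: total immobility recorded over the whole 5-min test, with fresh water for each rat.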

The test system of data set [14] is Mus musculus. Nature of the data set: Anxiolytic activity in ip dosed albino Swiss mouse assessed as increase in number of shocks accepted measured over 1 min, 15 secs by four plates test. Type of data set: functional. The settings on record: read-out: MED. A digest of the protocol: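 Male Albino Swiss mice, ip injection 60 min before test. Four-plate cage; after 15 s of habituation, each plate-to-plate crossing during a 1-min session is punished with a 0.8 mA, 0.5 s foot shock, followed by a 3-s shock-free interval. Number of shocks accepted is counted.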

Data set [15] concerns Mus musculus. Kind of data set: Toxicity in ip dosed C57BL/6J mouse assessed as effect on spontaneous locomotory activity at MED measured over 6 mins. The format is organism-based. The conditions noted are these: in vivo, 0.1 h. A digest of the protocol: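 Mice habituated 30 min in individual cages, then ambulation counted over a period matching each behavioural test: 6 min for the tail suspension test and 1 min 15 s for the four-plate test. Compounds given ip at the active doses.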

In data set [16] the test system is Mus musculus. Kind of data set: Toxicity in ip dosed C57BL/6J mouse assessed as effect on spontaneous locomotory activity at MED measured over 1 min 15 secs. The conditions noted are these: in vivo. Type of data set: organism-based.
In data set [17] the test system is Mus musculus. Kind of data set: Antidepressant activity in C57BL/6J mouse assessed as average force at […] mg/kg, ip measured over 6 mins by tail suspension test (reference value: 0.281 +/- 0.018 to 0.359 +/- 0.027 N). Type of data set: functional.
Data set [18] relates to Mus musculus. Kind of data set: Antidepressant activity in C57BL/6J mouse assessed as average force at […], ip measured over 6 mins by tail suspension test (reference value: 0.281 +/- 0.018 to 0.359 +/- 0.027 N). Type of data set: functional.
Data set [19] deals with Mus musculus. Kind of data set: Antidepressant activity in C57BL/6J mouse assessed as average force at 5 mg/kg, ip measured over 6 mins by tail suspension test (reference value: 0.281 +/- 0.018 to 0.359 +/- 0.027 N). The format is functional.
Data set [20] deals with Mus musculus. Kind of data set: Antidepressant activity in C57BL/6J mouse assessed as average force at 20 mg/kg, ip measured over 6 mins by tail suspension test (reference value: 0.281 +/- 0.018 to 0.359 +/- 0.027 N). The format is functional.
The test system of data set [21] is Mus musculus. Nature of the data set: Antidepressant activity in C57BL/6J mouse assessed as average force at 40 mg/kg, ip measured over 6 mins by tail suspension test (reference value: 0.281 +/- 0.018 to 0.359 +/- 0.027 N). The format is functional.
For data set [22], the system named is Mus musculus. Nature of the data set: Antidepressant activity in C57BL/6J mouse assessed as number of events at 20 mg/kg, ip measured over 6 mins by tail suspension test (reference value: 1325.1 +/- 77.8 to 1773.4 +/- 109.9). The format is functional.
Data set [23] concerns Mus musculus. Nature of the data set: Antidepressant activity in C57BL/6J mouse assessed as number of events at 40 mg/kg, ip measured over 6 mins by tail suspension test (reference value: 1325.1 +/- 77.8 to 1773.4 +/- 109.9). Type of data set: functional.
Data set [24] relates to Mus musculus. Kind of data set: Antidepressant activity in C57BL/6J mouse assessed as immobility time at 20 mg/kg, ip measured over 6 mins by tail suspension test (reference value: 160.7 +/- 12 to 170.6 +/- 9 sec). Type of data set: functional.
Data set [25] deals with Mus musculus. Kind of data set: Antidepressant activity in C57BL/6J mouse assessed as immobility time at 40 mg/kg, ip measured over 6 mins by tail suspension test (reference value: 160.7 +/- 12 to 170.6 +/- 9 sec). The format is functional.
The test system of data set [26] is Mus musculus. Nature of the data set: Antidepressant activity in ip dosed albino Swiss mouse assessed as decrease in immobility time by forced swim test. The format is functional, organism-based.

As for `CC1CCN(CC[C@H]2CCCN2S(=O)(=O)c2cccc(O)c2)CC1`, the Activity was 0.311 N in [1]; 1764.8 in [2]; 1467.1 in [3]; 1604.7 in data set [4]; 1600.1 in data set [5]; “Non-toxic” in data set [11]. In addition, the Activity entry in [15] is listed as “Non-toxic”; in [16], “Non-toxic”; in [17] it was 0.396 N; in data set [18] it was 0.449 N; in data set [19], 0.363 N. Also, the Time in data set [6] is reported as 139.5 s; in data set [7], 151 s; in [8], 170.6 s; in data set [9], 186.1 s. Moreover, in data set [10], the inhibition in vivo at 10 mg/kg was found to be 31%. Moreover, the minimal effective dose is 2.5 mg/kg in [12], 1.25 mg/kg in [13] (read-out: MED) and 1 mg/kg in data set [14].

As for `CN(C)CCCC1(c2ccc(F)cc2)OCc2cc(C#N)ccc21` (centres undefined) [CITALOPRAM], the Activity in data set [1] is reported as 0.318 N; in [20], 0.381 N; in [21], 0.398 N; in [5], 1820.1; in [22], 1961.3; in data set [23] it was 2053.1. Also, the Activity result in data set [11], in data set [15] and in data set [16] was “Non-toxic” each time. Moreover, the Time in data set [9] was 148.7 s; in data set [24], 103 s; in data set [25] it was 95.5 s. Also, in data set [26], the inhibition entry was “Dose-dependent effect”. Moreover, in data set [12], the minimal effective dose amounted to 20 mg/kg. Further, the MED result in [13] is “inactive”.

As usually defined, the inhibition in vivo is the drop in the measured response relative to a control, in per cent.
